According to ChEMBL document CHEMBL1148340 (J Med Chem, 2004):

Legend:
[1] = target: T1, Human immunodeficiency virus type 1 reverse transcriptase (Human immunodeficiency virus 1, UniProt Q72547); experiment: Inhibitory concentration against wild type HIV-1/138Lys reverse transcriptase (RT) using [3H]dGTP as a radioligand
Outline: (§1)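 Recombinant HIV-1 RT (IIIB-derived) or Glu138Lys mutant. Buffer: 50 mM Tris-HCl pH 7.8, 5 mM DTT, 150 mM KCl, 5 mM MgCl₂, 500 μM EDTA, 0.06% Triton X-100, with BSA. Incubated 37 °C, 30 min, then TCA/pyrophosphate precipitation on ice.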

[2] = target: T1, Human immunodeficiency virus type 1 reverse transcriptase; experiment: Inhibitory concentration against wild type HIV-1 reverse transcriptase (RT) using poly rC.dG as the template or primer; outline: as §1
[3] = tested on: Human immunodeficiency virus 1; experiment: Anti-HIV activity against wild type HIV-1(LAI) strain in P4/R5 cells; conditions: Human immunodeficiency virus 1, P4/R5
CCRF-CEM [4] = experiment: Effective concentration required to inhibit HIV-1 induced cytopathicity in human CEM cell lines; format: functional, cell-based
Outline: (§2)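 CEM cells at 4 × 10⁵/mL were infected with HIV-1 or HIV-2 at ~100 CCID₅₀ per mL. The cells were mixed 1:1 with serial compound dilutions. Giant cell formation was scored microscopically after 4 days. EC₅₀ is the concentration that inhibited virus-induced cytopathicity by 50%.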

CCRF-CEM [5] = experiment: Effective concentration required to inhibit HIV-2 induced cytopathicity in human CEM cell lines; format: functional, cell-based; outline: as §2
[6] = Partition coefficient (logP); format: physicochemical; conditions: octanol/water
[7] = tested on: Human immunodeficiency virus 1; experiment: Anti-HIV activity against PFA-resistant mutant HIV-1W88G strain in P4/R5 cells; format: functional, organism-based; conditions: Human immunodeficiency virus 1, P4/R5
Outline: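 HeLa-derived P4/R5 reporter cells (stable Tat-activated β-galactosidase under HIV LTR), 5×10^4 cells/mL, infected with HIV-1 LAI or W88G at MOI 0.05 TCID₅₀/mL. Drug added in 2- or 3-fold dilutions, in triplicate. At 48 h, lysis buffer and luminescent substrate added and β-galactosidase read by luminometer. EC₅₀ given as mean ± SD of five independent experiments (three in one case).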

CCRF-CEM [8] = experiment: Effective concentration required to inhibit HIV-1E138K induced cytopathicity in human CEM cell lines
MT4 [9] = experiment: Effective concentration required to inhibit HIV-1 induced cytopathicity in human MT-4 cell lines; format: functional, cell-based
Outline: (§3)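 MT-4 cells at 3 × 10⁵/mL were infected with HIV-1 or HIV-2 at ~100 CCID₅₀ per mL and mixed 1:1 with compound dilutions. After 5 days, HIV-induced cytopathicity was recorded by trypan blue dye exclusion. EC₅₀ is the concentration that reduced virus-induced loss of cell viability by 50%.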

MT4 [10] = experiment: Effective concentration required to inhibit HIV-2 induced cytopathicity in human MT-4 cell lines; format: functional, cell-based; outline: as §3
MT4 [11] = experiment: Cytostatic concentration required to reduce MT-4 cell viability in mock-infected cell cultures; format: functional; conditions: Homo sapiens
Outline: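 Mock-infected MT-4 cells at 3 × 10⁵/mL were exposed to compound dilutions. Viable cells were counted by trypan blue exclusion. CC₅₀ is the concentration that reduced the number of viable cells by 50%.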

CCRF-CEM [12] = experiment: Cytostatic concentration required to inhibit proliferation of CEM cells; format: functional; conditions: Homo sapiens
Outline: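 CEM cells were cultured with serial compound dilutions alongside the antiviral assay. CC₅₀ is the concentration that inhibited cell proliferation by 50%.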

| Structure (SMILES) | IC50 [1] [µM] | IC50 [2] [µM] | EC50 [3] [µM] | EC50 (CCRF-CEM [4]) [µM] | EC50 (CCRF-CEM [5]) [µM] | logP [6] | EC50 [7] [µM] | EC50 (CCRF-CEM [8]) [µM] | EC50 (MT4 [9]) [µM] | EC50 (MT4 [10]) [µM] | CC50 (MT4 [11]) [µM] | CC50 (CCRF-CEM [12]) [µM] |
| --- | --- | --- | --- | --- | --- | --- | --- | --- | --- | --- | --- | --- |
| Cc1cn([C@@H]2O[C@H](CO[Si](C)(C)C(C)(C)C)[C@@]3(OS(=O)(=O)C=C3N)[C@H]2O[Si](C)(C)C(C)(C)C)c(=O)n(C)c1=O | > 100 | 3.1 | – | – | – | – | – | – | – | – | – | – |
| O=C(O)P(=O)(O)O [FOSCARNET] | – | – | 44 | 121 | 105 | -0.56 | > 300 | 87 | 133 | 140 | 230 | – |
| Cc1cn([C@@H]2O[C@H](CO[Si](C)(C)C(C)(C)C)[C@@]3(OS(=O)(=O)C=C3N)[C@H]2O[Si](C)(C)C(C)(C)C)c(=O)n(CCCO)c1=O | > 100 | 8.1 | 0.043 | – | > 10 | 2.26 | 0.027 | > 2 | – | > 2 | 3.86 | – |
| COC(=O)P(=O)(OC)OCCCn1c(=O)c(C)cn([C@@H]2O[C@H](CO[Si](C)(C)C(C)(C)C)[C@@]3(OS(=O)(=O)C=C3N)[C@H]2O[Si](C)(C)C(C)(C)C)c1=O (some centres not stated) | > 500 | 11 | – | 0.08 | > 50 | 7.12 | – | > 10 | 0.282 | > 10 | 18.4 | 20.9 |
| Cc1cn([C@@H]2O[C@H](CO[Si](C)(C)C(C)(C)C)[C@@]3(OS(=O)(=O)C=C3N)[C@H]2O[Si](C)(C)C(C)(C)C)c(=O)n(CCCOP(=O)(O)C(=O)OCc2ccccc2)c1=O | 312 | 3.8 | – | 3 | > 50 | 5.02 | – | 20 | 1.26 | > 50 | 84 | 138 |
| Cc1cn([C@@H]2O[C@H](CO[Si](C)(C)C(C)(C)C)[C@@]3(OS(=O)(=O)C=C3N)[C@H]2O[Si](C)(C)C(C)(C)C)c(=O)n(CCCOP(=O)(O)C(=O)O)c1=O | 437 | 3.7 | 0.3 | 0.47 | > 50 | 0.63 | 0.16 | ≥ 50 | 0.82 | > 50 | 111 | 178 |
| CCOC(=O)P(=O)(O)OCCCn1c(=O)c(C)cn([C@@H]2O[C@H](CO[Si](C)(C)C(C)(C)C)[C@@]3(OS(=O)(=O)C=C3N)[C@H]2O[Si](C)(C)C(C)(C)C)c1=O | 293 | 6.3 | – | 2.13 | > 50 | 4.01 | – | 25 | 4.23 | > 50 | 84.3 | 135 |
| COC(=O)P(=O)(O)OCCCn1c(=O)c(C)cn([C@@H]2O[C@H](CO[Si](C)(C)C(C)(C)C)[C@@]3(OS(=O)(=O)C=C3N)[C@H]2O[Si](C)(C)C(C)(C)C)c1=O | 394 | 4.7 | – | 4.5 | > 50 | 4.01 | – | > 50 | 20.1 | > 50 | 55.5 | 146 |
